Activity calls are given as the source filed them.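 The calls were made as follows: active = compounds with an ATP-loss curve whose half-maximal dose stays within twice the top dose, in every run; inconclusive = mixed run calls, weak flat effects or poor fits; inactive = the rest, including opposite-direction effects.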
Test: viability loss of SR-BI expressing CHO cells – cell-based, 24 h, ATP luminescence, dry powder, set 6, cytotoxicity control for SR-BI HDL uptake inhibitor project, dose response (AID 623895)
Conditions: ldlA[mSR-BI] CHO cells viability, ATP luminescence, 24 h; at 35 µM (top of the series)
In short: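 Assay system: ldlA[mSR-BI] cells | Quantity: 4,000 cells per well | Buffer or medium: Ham's F12 plus 10% FCS | Incubation: 24 h compound exposure at 37 °C, luminescence read 10 min after reagent | Dosing: 8 compound concentrations | Measure: Viability IC50 from dose-response fit | Technique: ATP luminescence (Cell Titer Glo)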

Row | Compound | activity change, negative = cytotoxicity
1 | C[C@@H]1CN([C@H](C)CO)C(=O)c2cc(NC(=O)C3CCCCC3)ccc2O[C@H]1CN(C)S(=O)(=O)c1ccc(Cl)cc1 | -30.6% (inactive)
2 | Cc1noc(C)c1S(=O)(=O)Nc1ccc2c(c1)C(=O)N([C@H](C)CO)C[C@@H](C)[C@H](CN(C)S(=O)(=O)c1ccc(Cl)cc1)O2 | -15.6% (inactive)
3 | C[C@@H]1CN([C@H](C)CO)C(=O)c2cc(NC(=O)CCCCCC(=O)Nc3ccccc3N)ccc2O[C@H]1CN(C)S(=O)(=O)c1ccc(Cl)cc1 | -0.144% (inactive)
4 | C[C@@H]1CN([C@H](C)CO)C(=O)c2cc(NC(=O)Cc3cn(C)c4ccccc34)ccc2O[C@H]1CN(C)Cc1ccncc1 | -16.9% (inactive)
5 | CO[C@H]1CN(C)C(=O)c2cc(NC(=O)c3ccccc3F)ccc2OC[C@@H](C)N(C(C)=O)C[C@@H]1C | 1.07% (inactive)
6 | C[C@@H]1CN([C@H](C)CO)C(=O)c2cc(NC(=O)Cc3cn(C)c4ccccc34)ccc2O[C@H]1CN(C)S(=O)(=O)c1ccc(F)cc1 | -29.1% (inactive)
7 | C[C@@H]1CN([C@H](C)CO)C(=O)c2cc(NC(=O)Cc3cn(C)c4ccccc34)ccc2O[C@H]1CN(C)CC1CCCCC1 | -22.1% (inactive)
8 | O=C(O)CC(C(=O)Nc1cccc(C(F)(F)F)c1)C1CCCO1 (stereo unspecified) | -9.62% (inactive)
9 | C[C@H](CO)N1C[C@H](C)[C@H](CN(C)C)Oc2c(NS(C)(=O)=O)cccc2C1=O | 4.96% (inactive)
10 | C[C@@H]1CN([C@H](C)CO)C(=O)c2cc(NS(=O)(=O)c3ccccc3)ccc2O[C@H]1CN(C)S(=O)(=O)c1ccc(Cl)cc1 | -8.14% (inactive)
11 | C[C@@H]1CN([C@@H](C)CO)C(=O)c2cc(NC(=O)Cc3cn(C)c4ccccc34)ccc2O[C@H]1CN(C)S(=O)(=O)c1ccc(Cl)cc1 | -25.3% (inactive)
12 | C[C@H](CO)N1C[C@H](C)[C@H](CN(C)S(=O)(=O)c2ccc(Cl)cc2)Oc2ccc(NC(=O)Cc3cn(C)c4ccccc34)cc2C1=O | -19.8% (inactive)
13 | C[C@@H]1CN([C@@H](C)CO)C(=O)c2cc(NC(=O)NC3CCCCC3)ccc2O[C@H]1CN(C)Cc1ccncc1 | 5.45% (inactive)
14 | C[C@@H]1CN([C@H](C)CO)C(=O)c2cc(NS(=O)(=O)c3cccs3)ccc2O[C@H]1CN(C)S(=O)(=O)c1ccc(Cl)cc1 | 1.79% (inactive)
15 | C[C@@H]1CN([C@H](C)CO)C(=O)c2cc(NC(=O)C3CCCCC3)ccc2O[C@H]1CN(C)C(=O)c1ccc(Cl)cc1 | -24.6% (inactive)
16 | C[C@H](C(=O)NC1CCCC1)N(C(=O)Cn1nnc(-c2ccc3c(c2)OCO3)n1)C1CCCCC1 | -16.5% (inactive)
17 | Cc1ccc(S(=O)(=O)N(C)C[C@@H]2Oc3ccc(NC(=O)Cc4cn(C)c5ccccc45)cc3C(=O)N([C@H](C)CO)C[C@H]2C)cc1 | -12.8% (inactive)
18 | C[C@@H]1CN([C@H](C)CO)C(=O)c2cc(NC(=O)Cc3cn(C)c4ccccc34)ccc2O[C@H]1CN(C)Cc1ccc(C(=O)Nc2ccccc2N)cc1 | -12.9% (inactive)
19 | C[C@@H]1CN([C@H](C)CO)C(=O)c2cc(NC(=O)Cc3cn(C)c4ccccc34)ccc2O[C@H]1CN(C)S(=O)(=O)c1cn(C)cn1 | -6.33% (inactive)

Row | Compound | activity change, negative = cytotoxicity
20 | Cc1ccccc1-c1ccc2c(c1)O[C@@H](CN(C)C(=O)Nc1ccc(F)cc1)[C@H](C)CN([C@@H](C)CO)S2(=O)=O | -23.7% (inactive)
21 | Cc1ccccc1-c1ccc2c(c1)O[C@H](CN(C)C(=O)Nc1ccc(F)cc1)[C@H](C)CN([C@H](C)CO)S2(=O)=O | -28.5% (inactive)
22 | COc1ccc(-c2nnn(CC(=O)N(C3CCCCC3)C(C)C(=O)NC3CCCCC3)n2)cc1OC (stereo unspecified) | -9.26% (inactive)
23 | C[C@@H]1CN([C@H](C)CO)C(=O)c2cc(NC(=O)C3CC3)ccc2O[C@H]1CN(C)S(=O)(=O)c1ccc(Cl)cc1 | -13% (inactive)
24 | O=C(C[C@@H]1CC[C@@H](NC(=O)CC2CC2)[C@H](CO)O1)NCc1ccc(Cl)cc1 | -2.93% (inactive)
25 | C[C@@H]1CN([C@@H](C)CO)C(=O)Cc2cc(N(C)C)ccc2O[C@@H]1CN(C)Cc1ccc(C(=O)O)cc1 | 4.97% (inactive)
26 | C[C@@H]1CN([C@@H](C)CO)C(=O)Cc2cc(NC(=O)CCCN(C)C)ccc2O[C@H]1CN(C)Cc1ccncc1 | 0.314% (inactive)
27 | C[C@@H]1CN([C@H](C)CO)C(=O)c2cc(NC(=O)C3CCCCC3)ccc2O[C@H]1CN(C)S(=O)(=O)c1ccccc1Cl | -18.6% (inactive)
28 | C[C@@H]1CN([C@H](C)CO)C(=O)c2cc(NC(=O)Cc3cn(C)c4ccccc34)ccc2O[C@H]1CN(C)C(=O)NC1CCCCC1 | 5.85% (inactive)
29 | CO[C@@H]1CN(C)C(=O)c2ccc(NC(=O)C3CC3)cc2OC[C@@H](C)N(Cc2ccncc2)C[C@H]1C | -2.35% (inactive)
30 | C[C@@H]1CN([C@H](C)CO)C(=O)c2cc(NC(=O)Nc3ccc(F)cc3)ccc2O[C@H]1CN(C)S(=O)(=O)c1ccc(Cl)cc1 | -20.6% (inactive)
31 | C[C@@H]1CN([C@H](C)CO)C(=O)c2cc(NC(=O)C3CCOCC3)ccc2O[C@H]1CN(C)S(=O)(=O)c1ccc(Cl)cc1 | -5.21% (inactive)
32 | COc1ccc(S(=O)(=O)N(C)C[C@@H]2Oc3ccc(NC(=O)Cc4cn(C)c5ccccc45)cc3C(=O)N([C@H](C)CO)C[C@H]2C)cc1 | -20.3% (inactive)
33 | COc1ccc2c(c1)CC(C1(O)C(=O)N(C)c3ccccc31)C2=O (stereo unspecified) | -9.47% (inactive)
34 | CNC[C@@H]1OCCCC[C@@H](C)Oc2ccc(NS(=O)(=O)c3ccc(Cl)cc3)cc2C(=O)N([C@H](C)CO)C[C@H]1C | -5.46% (inactive)
35 | C[C@@H]1CN([C@@H](C)CO)C(=O)Cc2cc(NS(C)(=O)=O)ccc2O[C@@H]1CN(C)Cc1ccc(C(F)(F)F)cc1 | -12.8% (inactive)
36 | Cc1noc(C)c1NC(=O)Nc1ccc2c(c1)C(=O)N([C@H](C)CO)C[C@@H](C)[C@H](CN(C)S(=O)(=O)c1ccc(Cl)cc1)O2 | -7.8% (inactive)
37 | CC(C)NC(=O)Nc1ccc2c(c1)C(=O)N([C@H](C)CO)C[C@@H](C)[C@H](CN(C)S(=O)(=O)c1ccc(Cl)cc1)O2 | 3.09% (inactive)
38 | COc1ccc(CN(C)C[C@@H]2Oc3ccc(NC(=O)CCCN(C)C)cc3C(=O)N([C@H](C)CO)C[C@H]2C)cc1 | 12.2% (inactive)

Row | Compound | activity change, negative = cytotoxicity
39 | C[C@@H]1CN([C@H](C)CO)C(=O)c2cc(NC(=O)Cc3cn(C)c4ccccc34)ccc2O[C@H]1CN(C)C(=O)Nc1cccc2ccccc12 | -4.64% (inactive)
40 | C[C@@H]1CN([C@H](C)CO)C(=O)c2cc(NC(=O)Cc3cn(C)c4ccccc34)ccc2O[C@H]1CN(C)C(=O)Nc1ccc(F)cc1 | -16.3% (inactive)
41 | C[C@@H]1CN([C@H](C)CO)C(=O)c2cc(NC(=O)Cc3cn(C)c4ccccc34)ccc2O[C@@H]1CN(C)S(=O)(=O)c1ccc(Cl)cc1 | -21.3% (inactive)
42 | C[C@@H]1CN([C@H](C)CO)C(=O)c2cc(NC(=O)Nc3cccc4ccccc34)ccc2O[C@H]1CN(C)S(=O)(=O)c1ccc(Cl)cc1 | -10.4% (inactive)
43 | C[C@@H]1CN([C@H](C)CO)C(=O)c2cc(NC(=O)Cc3cn(C)c4ccccc34)ccc2O[C@H]1CN(C)S(=O)(=O)c1ccc(Cl)cc1 | -19.8% (inactive)
44 | C[C@@H]1CN([C@H](C)CO)C(=O)c2cc(NC(=O)Cc3cn(C)c4ccccc34)ccc2O[C@H]1CN(C)Cc1ccc2c(c1)OCO2 | -15% (inactive)
45 | C[C@@H]1CN([C@H](C)CO[Si](C)(C)C(C)(C)C)C(=O)c2cc(NC(=O)C3CCCCC3)ccc2O[C@H]1CN(C)C(=O)c1ccc(Cl)cc1 | -16.8% (inactive)
46 | C[C@@H]1CN([C@H](C)CO)C(=O)c2cc(NC(=O)Cc3cn(C)c4ccccc34)ccc2O[C@H]1CN(C)Cc1ccccc1 | -31.2% (inactive)
47 | C[C@@H]1CN([C@@H](C)CO)C(=O)Cc2cc(NS(=O)(=O)c3cn(C)cn3)ccc2O[C@@H]1CN(C)Cc1ccc(Cl)c(Cl)c1 | -6.37% (inactive)
48 | COCC(=O)N1CCc2cc(-c3csc(NC(=O)c4cc(OC)cc(OC)c4)n3)ccc21 | 3.3% (inactive)
49 | C[C@@H]1CN([C@H](C)CO)C(=O)Cc2cc(NC(=O)Cc3cn(C)c4ccccc34)ccc2O[C@H]1CN(C)S(=O)(=O)c1ccc(F)cc1 | -0.321% (inactive)
50 | CNC[C@@H]1Oc2ccc(NC(=O)Cc3cn(C)c4ccccc34)cc2C(=O)N([C@H](C)CO)C[C@H]1C | 14.8% (inactive)
51 | C[C@@H]1CN([C@H](C)CO)C(=O)c2cc(NC(=O)Cc3cn(C)c4ccccc34)ccc2O[C@H]1CN(C)C | 6.87% (inactive)
52 | C[C@@H]1CN([C@H](C)CO)C(=O)c2cc(NS(=O)(=O)c3ccc(F)cc3)ccc2O[C@H]1CN(C)S(=O)(=O)c1ccc(Cl)cc1 | -2.92% (inactive)
53 | CCCNC(=O)N(C)C[C@@H]1Oc2cc(-c3cncnc3)ccc2S(=O)(=O)N([C@@H](C)CO)C[C@@H]1C | -5.43% (inactive)
54 | C[C@@H]1CN([C@@H](C)CO)C(=O)Cc2cc(NS(=O)(=O)c3cn(C)cn3)ccc2O[C@H]1CN(C)Cc1ccc(Cl)c(Cl)c1 | 3.09% (inactive)
55 | C[C@@H]1CN([C@H](C)CO)C(=O)c2cc(NC(=O)Cc3cn(C)c4ccccc34)ccc2O[C@H]1CN(C)C(=O)Nc1ccc2c(c1)OCO2 | 7.49% (inactive)
56 | C[C@@H]1CN([C@H](C)CN)C(=O)c2cc(NC(=O)Cc3cn(C)c4ccccc34)ccc2O[C@H]1CN(C)S(=O)(=O)c1ccc(Cl)cc1 | -0.334% (inactive)
